Sampled rows, rich in hits. Any-hit rate of the full collection: about 2.8%.
NPY Y2 blocker = NPY-Y2 (human) receptor antagonism | P49146 | NPY-Y2 expressing cells, antagonist mode | inhibition, % at 2.7 µM | 140,000 tested, 0.99% active | AID 793;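 note: 0% = vehicle with agonist challenge and 100% = reference antagonist with challenge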
NPY-Y2 PAM-ag = potentiates or activates human NPY-Y2 receptor; P49146; cells expressing NPY-Y2, potentiator/agonist read-out; activation, % at 3.6 µM; 220,000 tested, 0.45% active; in the data active = activation above about 27%;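 note: cells stimulated with NPY near EC25 plus isoproterenol at EC100; 0% = vehicle plus submaximal agonist and 100% = vehicle plus saturating agonist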
NPY-Y1 PAM-ag = human NPY-Y1 potentiation or agonism, primary screen; P25929; NPY-Y1 expressing cells, potentiator/agonist activation; activation, % at 3.6 µM; 220,000 tested, 0.37% active; in the data active = activation above about 33%, passing the limit was not always enough;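 note: cells stimulated with NPY at EC10 then isoproterenol at EC100; 0% = low agonist plus stimulus and 100% = saturating agonist plus stimulus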
Measles CPE = protection of cells from measles virus; Measles virus-infected cells, CPE protection, absorbance; protection (pct of control), % at 4 µM; 140,000 tested, 1.5% active; AID 841; in the data active = protection mostly above about 24%, no sharp cut-off; inactive = mostly below about 26%
MDM2 E3 inh = inhibitors of human Mdm2 E3 ubiquitin ligase | cell-based MDM2 ubiquitination luciferase reporter, 2 h; 0 = plate control, 100 = twice control, blank-subtracted | signal enhancement, % at 5 µM | 210,000 tested, 0.11% active;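 active = signal enhancement of 30% or more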;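 note: luminescence tracks abundance of the self-degrading MDM2-luciferase fusion protein; higher signal means inhibition of MDM2 E3 ligase activity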
Target sequence (Q00987 whole entry, looked up, the tested form may be a part): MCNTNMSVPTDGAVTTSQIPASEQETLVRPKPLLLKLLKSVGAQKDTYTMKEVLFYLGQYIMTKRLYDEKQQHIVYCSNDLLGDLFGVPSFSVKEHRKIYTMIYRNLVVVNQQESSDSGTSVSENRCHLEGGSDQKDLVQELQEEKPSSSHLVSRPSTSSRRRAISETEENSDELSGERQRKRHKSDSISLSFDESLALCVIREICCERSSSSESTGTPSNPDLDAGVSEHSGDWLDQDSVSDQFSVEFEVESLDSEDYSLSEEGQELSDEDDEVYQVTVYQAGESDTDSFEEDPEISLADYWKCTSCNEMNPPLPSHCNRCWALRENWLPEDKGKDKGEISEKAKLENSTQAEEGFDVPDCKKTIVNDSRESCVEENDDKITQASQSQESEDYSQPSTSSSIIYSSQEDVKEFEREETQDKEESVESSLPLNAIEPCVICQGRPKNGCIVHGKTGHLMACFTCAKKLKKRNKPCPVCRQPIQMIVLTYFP
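Test system: stable mammalian line carrying autodegrading MDM2–luciferase fusion reporter; quantity: 2000 cells in each well; times: 4 h cell settling then 2 h compound exposure, 37 °C; detection: luminescence with SteadyLite reagent, 15 min at room temperature; evaluation: percent signal gain over controls, blank-subtracted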
NPY-Y1 antag = blocks the human neuropeptide Y Y1 receptor; P25929; AID 1040; inhibition, % at 3.6 µM; 200,000 tested, 1% active; HEK293-CNG Y1 cells, membrane potential fluorescence; NPY at EC95, then isoproterenol;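 active = inhibition above the campaign mean inhibition of all tested compounds plus 3 SD, cut at about 20% in these data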;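 note: 0% = DMSO wells given NPY plus isoproterenol and 100% = isoproterenol alone without NPY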
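Test system – HEK293 Y1/CNG channel cell line · Also added – NPY agonist 25 nM, then isoproterenol 1 µM plus Ro 20-1724 25 µM · Compound dosing – one concentration, 3.6 µM, in 0.4% DMSO · Schedule – compound incubation 1 h at room temperature, readout 45 min post-stimulation · Technique – fluorescence, membrane potential probe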
NPY1 antag conf = confirmation of human neuropeptide Y receptor Y1 antagonists | shares compounds with NPY-Y1 antag | HEK293-CNG NPY-Y1, membrane potential fluorescence, cAMP; NPY challenge against isoproterenol-raised cAMP | inhibition, % at 3.6 µM | 1,200 tested, 21% active | AID 1254; in the data active = inhibition above about 20%;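 note: 0% = vehicle with agonist plus stimulus and 100% = stimulus alone without agonist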
NPY-Y2 antag ct = counter-screen for NPY-Y1 antagonists: human NPY-Y2 antagonism; shares compounds with NPY-Y1 antag; HEK293 NPY-Y2 CNG membrane potential fluorescence; cells given NPY, then isoproterenol; inhibition, % at 3.6 µM; 1,200 tested, 28% active; AID 1255;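 note: 0% = DMSO with agonist challenge and 100% = reference antagonist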
* marks the source's active call; other numbers are inactive results; x = not tested or not shown. Cut-off read from the data, not from the text of the source, unless noted: active = inhibition above about 17%; inactive = the rest.

SMILES | NPY Y2 blocker | NPY-Y2 PAM-ag | NPY-Y1 PAM-ag | Measles CPE | MDM2 E3 inh | NPY-Y1 antag | NPY1 antag conf | NPY-Y2 antag ct
CN(C)CCNC(=S)NC1CCCCC1 | x | -19.6 | 1.1 | x | -11.9 | 7.4 | x | x
S=C(c1ccc2c(c1)OCO2)N1CCCC1 | -0.2 | -17.5 | -13.9 | 11.0 | -7.7 | -3.4 | x | x
O=C(Cc1ccccc1)Nc1c2c(nn1-c1cccc(Cl)c1)CS(=O)(=O)C2 | 9.4 | -16.3 | -13.0 | 7.8 | -8.7 | 21.5* | 16.6 | 7.5
COc1ccc([N+](=O)[O-])cc1N(CC(O)CN(C)C)S(=O)(=O)c1ccc(C)cc1 (stereo unspecified) | x | 3.5 | 18.3 | x | -1.4 | 2.5 | x | x
COc1ccc2[nH]cc(CCN=C3SCC(=O)N3C)c2c1 | -0.1 | 8.2 | -6.3 | 5.7 | 7.0 | -3.8 | x | x
CCn1c2ccccc2c2cc(NC(=O)c3cc(OC)c(OC)c(OC)c3)ccc21 | 0.7 | -18.7 | -23.1 | 1.5 | -9.8 | 34.6* | 2.5 | 16.4
O=C(CN1CCN(c2ccccc2)CC1)Nc1ccccc1Cl | x | -8.1 | -26.9 | x | -5.9 | 2.7 | x | x
COc1ccc([N+](=O)[O-])cc1NC(=O)c1ccccc1N(C)S(C)(=O)=O | x | 4.2 | -0.1 | x | -10.5 | 1.0 | x | x
O=c1cc(O)c2c(=O)n(C3CCCCC3)c3ccccc3c2o1 | -0.6 | -2.4 | 9.7 | 0.5 | -1.4 | 2.4 | x | x
CC(Oc1ncnc2ccccc12)C(=O)Nc1cccc(S(=O)(=O)N2CCOCC2)c1 (stereo unspecified) | -0.5 | -2.5 | -9.4 | 10.9 | -9.6 | 3.0 | x | x
CCN(CC)C(=O)CSc1nnc(COc2ccccc2)n1N | x | -3.0 | 7.4 | x | x | 5.0 | x | x
CC(C)CCn1c(NCCc2ccccc2)nc2c1c(=O)n(C)c(=O)n2C | x | x | x | x | -7.8 | x | x | x
O=C1N(Cc2cccc(Cl)c2)C[C@@H]2C[C@@H](c3ccc4nonc4c3)N3CCC[C@@]123 | x | -15.9 | -4.5 | x | -10.0 | 24.4* | 10.3 | 9.0
N#C/C(=N\Nc1ccc([N+](=O)[O-])cc1)C(=N)N1CCOCC1 | x | -1.1 | -1.0 | x | -8.6 | x | x | x
Cc1cc(C)c(OC2(c3ccccc3)OC(=O)c3ccccc32)c(C)c1 (stereo unspecified) | 16.4 | -16.7 | -8.2 | 4.5 | -2.6 | 30.5* | 11.0 | 7.4
CCN(CC)c1ccc(NC(=O)COC(=O)c2cccs2)cc1 | 4.9 | 0.4 | 3.4 | 4.2 | 0.4 | 20.7* | -0.8 | 1.6
Cn1c(C(=O)N(Cc2ccccc2)Cc2cccs2)cc2sccc21 | 6.8 | -17.9 | -24.9 | 28.2 | -9.8 | 21.3* | 6.3 | 4.5
COc1ccccc1N(CC(=O)NC1CCCC1)C(=O)c1oc(C(C)(C)C)cc1C | x | -14.3 | 15.6 | x | -10.9 | 28.4* | 22.2* | 8.3
Cn1nc(C(=O)Nc2cccc(C(F)(F)F)c2)c2ccccc2c1=O | 13.2 | -65.7 | -50.3 | 11.4 | -9.2 | 29.1* | 16.6 | 8.6
CNCC(C)COc1ccccc1OCc1ccccc1 (stereo unspecified) | 16.4 | -7.4 | -13.3 | 9.9 | -11.9 | 21.6* | 12.1 | 11.2
C/C(=N/NC(=O)CNC(=O)c1ccncc1)c1ccco1 | x | -22.8 | 4.1 | x | -5.0 | x | x | x
CC1C2NC(=O)N(Cc3ccccc3)C1(C)Oc1ccccc12 (stereo unspecified) | x | 9.5 | 3.5 | x | 0.3 | -4.5 | x | x
CCOc1ccc(S(=O)(=O)N2c3ccccc3CC2C)cc1 (stereo unspecified) | 15.1 | -9.7 | -26.5 | 7.9 | -1.5 | 37.5* | 8.2 | 17.2*
CC1=Nc2ccccc2N=C(NC(=O)c2ccccc2)C1c1ccccc1 (stereo unspecified) | x | 7.9 | 4.9 | x | -1.1 | 7.1 | x | x

Screening data (PubChem)
